Experimental findings from the array DNA melting data of Ke et al. (doi:10.1101/2024.01.08.574731) are described below.

Series [1] is described as follows: folding enthalpy; higher = less favourable; fluorescence melt of hairpins on a sequencing array, two-state fit. The following applies: sodium 0.088 M. The essentials:
(§1)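 On a sequenced MiSeq flow cell, library hairpins with annealed Cy3 and quencher oligos were imaged for Cy3 fluorescence in 2.5 °C steps up to 60 °C, in 50 mM Na-HEPES pH 8.0, 25 mM NaCl. Normalisation used pre-quench Cy3 and control constructs. Bootstrapped two-state fits gave melting temperature and folding enthalpy, combined by inverse variance across four replicates and with fitted temperatures raised by 9.35 °C to match UV melts.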

A short description of series [2]: melting temperature; fluorescence melt of hairpins on a sequencing array, two-state fit, raised by 9.35 °C to match UV melts. The note with it: sodium 0.088 M. The essentials: as §1

Take GAACTGGGAAACTAGTTC (((((.(....).))))): the folding enthalpy in series [1] is -37.9 kcal/mol. The Tm in series [2] was found to be 42.4 °C.
As for GAACTTGAAAAAGTTC ((((((....)))))), the folding enthalpy in series [1] is -28.8 kcal/mol. Also, the Tm in series [2] stood at 49.7 °C.
Take GAAGAACGAAAGTTGTTC (((.(((....))).))): in series [1], the folding enthalpy was -32.7 kcal/mol. Further, the Tm in series [2] came out at 41.4 °C.
For GAAGACACGAAAGTGTTC (((..(((....)))))), the folding enthalpy in series [1] was -10.1 kcal/mol. The Tm in series [2] was 31.9 °C.
Regarding GAAGACCGAAAGGTATTC (((.(((....))).))), the folding enthalpy in series [1] was -32.5 kcal/mol. For the same sequence, in series [2], the Tm is 50.8 °C.
Turning to GAAGACCGAAAGGTTTC (((.(((....)))))), in series [1], the folding enthalpy is -13.9 kcal/mol. In addition, the Tm in series [2] amounted to 37 °C.
Turning to GAAGACGAAAGTCTTC ((((((....)))))), in series [1], the folding enthalpy is -37.7 kcal/mol. Besides, the Tm in series [2] turned out to be 64.5 °C.
The like results for GAAGAGCGAAAGCTGTTC (((.(((....))).))) were, in that order, -24.9 kcal/mol and 49.2 °C.
Regarding GAAGAGCGAAAGCTTTC (((.(((....)))))), the folding enthalpy in series [1] was -12.2 kcal/mol. The Tm in series [2] was determined as 31.1 °C.
The matching figures for GAAGAGGGAAACTTCTTC (((((.(....).))))): -30.1 kcal/mol and 41 °C.
As to GAAGATGGAAACATCTCC (.(((((....))))).), the folding enthalpy in series [1] is -16.3 kcal/mol. Moreover, the Tm in series [2] was 33.4 °C.
With GAAGATGGAAACATCTTC (((((((....))))))), the folding enthalpy in series [1] was -48.6 kcal/mol. The Tm in series [2] turned out to be 53.5 °C.
For GAAGCACGAAAGTGTTTC (((.(((....))).))), the folding enthalpy in series [1] is -35.2 kcal/mol. For the same sequence, the Tm in series [2] came out at 51.1 °C.
In the case of GAAGCAGGAAACTGTTTC (((.(((....))).))), the folding enthalpy in series [1] was -26.7 kcal/mol. Moreover, the Tm in series [2] was 38.8 °C.
Turning to GAAGCCCGAAAGGGTTTC (((.(((....))).))), the folding enthalpy in series [1] is -34.4 kcal/mol. The Tm in series [2] was 56.2 °C.
The like results for GAAGCCGAAAGGCGGTTC ((((((....)))..))) were, in that order, -9.79 kcal/mol and 47.1 °C.
The matching figures for GAAGCCGAAAGGCGTTTC ((((((....)))..))): -8.82 kcal/mol and 44.7 °C.
The like results for GAAGCCGAAAGGCTGTTC ((((((....)))..))) were, in that order, -10.4 kcal/mol and 47.4 °C.
Take GAAGCCGCGAAAGCGTTC (((..(((....)))))): in series [1], the folding enthalpy is -11 kcal/mol. In series [2], the Tm was determined as 26.3 °C.
With GAAGCCGGAAACGGCTCC (.(((((....))))).), the folding enthalpy in series [1] was -9.15 kcal/mol. In series [2], the Tm was 46.8 °C.
The like results for GAAGCGGAAACGCTTC ((((((....)))))) were, in that order, -33.6 kcal/mol and 67.6 °C.
For GAAGCTGAAAAGCTTC ((((((....)))))), the folding enthalpy in series [1] is -31.2 kcal/mol. In addition, the Tm in series [2] came out at 58.3 °C.
The matching figures for GAAGCTGGAAACAGTTTC (((.(((....))).))): -27.1 kcal/mol and 41.6 °C.
Consider GAAGGAGGAAACTCCCTC ((.((((....)))).)), for which, in series [1], the folding enthalpy was -12.1 kcal/mol. In series [2], the Tm worked out at 28.4 °C.
On to GAAGGCACGAAAGTGTTC (((..(((....)))))), for which the folding enthalpy in series [1] was -9.46 kcal/mol. In series [2], the Tm came out at 24.6 °C.
As to GAAGGCCGAAAGGCTTTC (((.(((....))).))), the folding enthalpy in series [1] was -20.6 kcal/mol. Moreover, the Tm in series [2] worked out at 54.2 °C.
The matching figures for GAAGGCGAAAGCCGATTC ((((((....)))..))): -14.7 kcal/mol and 57.8 °C.
The like results for GAAGGCGAAAGCCGTTTC ((((((....)))..))) were, in that order, -10.9 kcal/mol and 39 °C.
Consider GAAGGCGAAAGCCTCTTC ((((((....)))..))), for which the folding enthalpy in series [1] is -21.5 kcal/mol. In series [2], the Tm amounted to 54.5 °C.
Consider GAAGGGAAACCTTC (((((....))))), for which the folding enthalpy in series [1] was -20.9 kcal/mol. Also, the Tm in series [2] is 42.5 °C.
With GAAGGTGGAAACACCCTC ((.((((....)))).)), in series [1], the folding enthalpy was -12.1 kcal/mol. Besides, in series [2], the Tm was 33.8 °C.
The matching figures for GAAGTACCGAAAGGTTTC (((..(((....)))))): -9.64 kcal/mol and 27.2 °C.
The matching figures for GAAGTACGAAAGTAATTC (((.(((....))).))): -25.9 kcal/mol and 42.9 °C.
The matching figures for GAAGTCCGAAAGGATTTC (((.(((....))).))): -31.6 kcal/mol and 50.2 °C.
With GAAGTGCCGAAAGGCTTC (((..(((....)))))), the folding enthalpy in series [1] was -7.5 kcal/mol. Also, in series [2], the Tm amounted to 35.5 °C.
The matching figures for GAAGTGCGAAAGCATTC (((.(((....)))))): -13.5 kcal/mol and 36.2 °C.
For GAAGTGGGAAACCACTCC (.(((((....))))).), the folding enthalpy in series [1] is -14 kcal/mol. Moreover, the Tm in series [2] turned out to be 38.4 °C.
